According to ChEMBL document CHEMBL1131122, “Synthesis and biological activity of certain 4'-thio-D-arabinofuranosylpurine nucleosides” (J Med Chem, 1998):
pIC50: −log10 of the molar value.

Columns and labels:
Assay type in all cases: functional, cell-based
Conditions in all cases: Homo sapiens
[1] = tested on: CAKI-1; assay: Compound was evaluated for cytotoxicity against CAKI-1(renal) cell line
[2] = tested on: CCRF-CEM; assay: Compound was evaluated for cytotoxicity against CCRF-CEM (leukemia) cell line
Outline: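 Human leukemia CEM cells grown in culture and exposed to the nucleosides. In one set of runs the adenosine deaminase inhibitor 2′-deoxycoformycin was also present during the incubation.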

[3] = tested on: DLD-1; assay: Compound was evaluated for cytotoxicity against DLD-1(colon) cell line
[4] = tested on: NCI-H23; assay: Compound was evaluated for cytotoxicity against NCI-H23 (lung) cell line
[5] = tested on: SNB-7; assay: Compound was evaluated for cytotoxicity against SNB-7 (CNS) cell line
[6] = tested on: SK-MEL-28; assay: Compound was evaluated for cytotoxicity against SK-MEL-28 (melanoma) cell line

Row | SMILES | pIC50 [1] | pIC50 [2] | pIC50 [3] | pIC50 [4] | pIC50 [5] | pIC50 [6]
1 | Nc1nc(F)nc2c1ncn2[C@H]1S[C@H](CO)[C@@H](O)[C@@H]1O | 4.70 | < 3.89 | < 4.00 | < 4.00 | < 4.00 | < 4.00
2 | Nc1nc(F)nc2c1ncn2[C@@H]1S[C@H](CO)[C@@H](O)[C@@H]1O | 5.00 | 4.52 | < 4.05 | < 4.05 | < 4.05 | < 4.05
3 | Nc1nc(N)c2ncn(C3SC(CO)C(O)C3O)c2n1 (centres undefined) | 4.70 | 6.47 | < 4.60 | < 4.60 | 6.00 | 6.47
4 | Nc1nc(O)c2ncn(C3SC(CO)C(O)C3O)c2n1 (centres undefined) | 4.85 | 6.24 | < 4.70 | < 4.70 | 5.96 | 5.96
